The values below come from ChEMBL document CHEMBL4834495, “A Green-Absorbing, Red-Fluorescent Phenalenone-Based Photosensitizer as a Theranostic Agent for Photodynamic Therapy” (ACS Med Chem Lett, 2021).

Active and inactive are the calls of the source. No cut-off for these calls is given here.

The nature of data set [1]: Absorption property of the compound in PBS containing 1% DMSO assessed as maximum absorption wavelength at pH 7.4 by UV-visible spectrophotometric method. The class given is physicochemical. The note with it: buffer.
Data set [2] can be described thus: Induction of singlet oxygen generation in PBS assessed as singlet oxygen quantum yield at pH 7.4 irradiated with 490 nm LED light by ABDA sensor based UV-Vis spectrometer analysis. The class given is functional.
The nature of data set [3]: Induction of singlet oxygen generation in PBS assessed as singlet oxygen quantum yield at pH 7.4 irradiated with 415 nm LED light by ABDA sensor based UV-Vis spectrometer analysis. The class given is functional.
Data set [4] in a line: Induction of singlet oxygen generation in DMSO assessed as singlet oxygen quantum yield at pH 7.4 irradiated with 530 nm LED light by ABDA sensor based UV-Vis spectrometer analysis. The class given is functional.
A short description of data set [5]: Emission property of the compound in DMSO assessed as maximum emission wavelength. The class given is physicochemical.
Data set [6] can be described thus: Absorption property of the compound in PBS assessed as molar extinction coefficient by absorbance based analysis. The class given is physicochemical. The note with it: buffer.
A short description of data set [7]: Absorption property of the compound in DMSO assessed as maximum absorption wavelength at pH 7.4 by UV-visible spectrophotometric method. The class given is physicochemical.
The nature of data set [8]: Fluorescence property of the compound in DMSO assessed as quantum yield. The class given is physicochemical.
Data set [9] can be described thus: Solubility of the compound in PBS containing 1% DMSO assessed as aggregate formation by measuring reduction in fluorescence intensity at 2 uM at pH 7.4 by fluorescence analysis. The class given is physicochemical. The conditions noted are these: buffer, pH 7.4, 2 µM.
The nature of data set [10]: Solubility of the compound in PBS containing 1% DMSO assessed as aggregate formation by measuring reduction in singlet oxygen formation irradiated with 530 nm LED light by ABDA sensor based UV-Vis spectrometer analysis. The conditions noted are these: buffer. The class given is physicochemical.
Data set [11] has as its system PANC-1. Description: Induction of ROS production in human PANC-1 cells assessed as increase in green fluorescence intensity at 2 uM incubated for 3 hrs followed by irradiation with 530 nm LED light for 10 mins by DCFH2-DA staining based fluorescence microscopy. The class given is functional, cell-based. The conditions noted are these: time 190.0 min. The method in brief:
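PANC-1 cells in reduced-serum Opti-MEM received compound from a DMSO stock (2 μM final) for 3 h, plus the ROS sensor DCFH2-DA. Cells were irradiated at 530 nm for 10 min (11.14 J/cm2). Green DCF fluorescence was imaged by fluorescence microscopy and compared with non-irradiated cells and with single-agent irradiated controls.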

Data set [12] deals with PANC-1. Description: Phototoxicity against human PANC-1 cells assessed as reduction in cell viability incubated for 3 hrs followed by 525 nm green-light irradiation for 15 mins and measured after overnight incubation by MTT assay. The class given is functional, cell-based. Summed up: (§1)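 PANC-1 cells were treated with compound (0–2 μM), then either kept dark or irradiated 15 min under a green-filtered lamp (emission max 525 nm, 16.61 J/cm2). Cells were then cultured 24 h in the dark, and viability was read by standard MTT assay. Data are mean ± SD, n = 9; IC50 was taken from the dose–response.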
(Tetrazolium dyes change colour on reduction, which living cells bring about.)

The test system of data set [13] is PANC-1. Description: Dark toxicity against human PANC-1 cells assessed as reduction in cell viability incubated for 24 hrs by MTT assay. The class given is functional, cell-based. The conditions noted are these: PANC-1, 24 h. Summed up: as §1
Data set [14] deals with PANC-1. Kind of data set: Induction of apoptosis in human PANC-1 cells at 0.5 uM incubated for 3 hrs followed by incubation under dark conditions for 30 mins by Annexin V-FITC/PI staining based flow cytometric analysis. The class given is functional, cell-based. The note with it: time 210.0 min. On the technique in general: In flow cytometry, cells or beads pass a laser one at a time.

The test system of data set [15] is PANC-1. Description: Antitumor activity against human PANC-1 cell 3D spheroids assessed as reduction in spheroid diameter at 0.063 to 1.5 uM incubated for 3 hrs followed by irradiation with 525 nm green lamp light for 15 mins and measured after 27 hrs by ReadyProbes Blue/Green reagent based cell viability imaging analysis. The class given is functional. The note with it: dose 0.063-1.5 µM, time 1815.0 min. The method in brief: (§2)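 PANC-1 spheroids incubated 3 h with compound (0–1.5 μM), then either kept dark or irradiated 15 min with a green-filtered lamp (emission max 525 nm, 16.61 J/cm2). Diameter and morphology were assessed from bright-field images. Viability was imaged at 10× with the ReadyProbes Blue/Green kit: Hoechst 33342 stains all nuclei blue, and a green nuclear dye stains dead cells.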

The subject of data set [16] is PANC-1. Description: Antitumor activity against human PANC-1 cell 3D spheroids assessed as changes in spheroid morphology and density incubated for 3 hrs followed by irradiation with 525 nm green lamp light for 15 mins and measured after 27 hrs by ReadyProbes Blue/Green reagent based cell viability imaging analysis. The class given is functional. The note with it: dose 0.063-1.5 µM, time 1815.0 min. The method in brief: as §2

A short description of data set [17]: Absorption property of the compound in PBS assessed as molar extinction coefficient in presence of BSA by absorbance based analysis. The class given is physicochemical. The conditions noted are these: buffer.
A short description of data set [18]: Solubility of the compound in DMEM medium assessed as aggregate formation by measuring reduction in fluorescence intensity at 9 uM by fluorescence analysis. The class given is physicochemical.
A short description of data set [19]: Solubility of the compound in Opti-MEM medium assessed as aggregate formation by measuring reduction in fluorescence intensity at 9 uM by fluorescence analysis. The class given is physicochemical.
Data set [20] can be described thus: Photostability of the compound in PBS assessed as absorbance at 546 nm at 2 uM measured upon irradiation with 530 nm LED light in presence of BSA by absorbance based analysis. The class given is physicochemical. The conditions noted are these: buffer.
In data set [21] the test system is PANC-1. Description: Antitumor activity against human PANC-1 cell 3D spheroids assessed as total spheroid breakage at 1.5 uM incubated for 3 hrs followed by irradiation with 525 nm green lamp light for 15 mins and measured after 27 hrs by ReadyProbes Blue/Green reagent based cell viability imaging analysis. The conditions noted are these: time 1815.0 min. The class given is functional. Summed up: as §2

For data set [22], the system named is PANC-1. Kind of data set: Antitumor activity against human PANC-1 cell 3D spheroids assessed as spheroid cell death at 0.38 to 1.5 uM incubated for 3 hrs followed by irradiation with 525 nm green lamp light for 15 mins and measured after 27 hrs by Hoechst33342 nuclear staining based analysis. The conditions noted are these: dose 0.38-1.5 µM, time 1815.0 min. The class given is functional. The method in brief:
as §2

The test system of data set [23] is PANC-1. Description: Antitumor activity against human PANC-1 cell 3D spheroids assessed as total spheroid breakage at 0.063 to 1.5 uM incubated for 3 hrs under dark conditions by ReadyProbes Blue/Green reagent based cell viability imaging analysis. The class given is functional. The conditions noted are these: dose 0.063-1.5 µM. The method in brief: as §2
Data set [24] has as its system PANC-1. Description: Antitumor activity against human PANC-1 cell 3D spheroids assessed as spheroid diameter at 0.063 to 1.5 uM incubated for 3 hrs under dark conditions by ReadyProbes Blue/Green reagent based cell viability imaging analysis. The class given is functional. The note with it: dose 0.063-1.5 µM. Summed up:
as §2

Data set [25] relates to PANC-1. Kind of data set: Antitumor activity against human PANC-1 cell 3D spheroids assessed as spheroid cell death at 0.063 to 1.5 uM incubated for 3 hrs under dark conditions by Hoechst33342 staining based analysis. The class given is functional. The note with it: dose 0.063-1.5 µM. Summed up:
as §2

Data set [26] deals with PANC-1. Description: Induction of apoptosis in human PANC-1 cells at 0.5 uM incubated for 3 hrs followed by irradiation with 525 nm green lamp light for 15 mins and measured after 24 hrs by Annexin V-FITC/PI staining based fluorescence microscopy. The note with it: time 1635.0 min.

Take `Nc1cc2c3c(c(O)ccc3c1)C(=O)C=C2`: the Activity is 485 nm in [1] and under 0.01 in data set [2].
Turning to `Nc1cc2c3c(cccc3c1Br)C(=O)C=C2`, the Activity in data set [1] turned out to be 458 nm; in [3] it was 0.1.
As to `O=C1OC2(c3ccccc31)c1cc(Br)c(O)c(Br)c1Oc1c2cc(Br)c(O)c1Br`, the Activity in data set [2] was found to be 0.57.
For `Nc1ccc2c3c(cccc13)C(=O)C=C2`, the Activity was under 0.01 in data set [4]; 548 nm in [1]; 597 nm in [5]; 12736 M⁻¹ cm⁻¹ in data set [6]; 518 nm in [7]; 0.26 in [8].
Consider `COc1ccc2cccc3c2c1C(=O)C=C3`, for which the Activity in data set [1] was determined as 418 nm; in data set [3], 0.68.
With `COc1ccc2cccc3c2c1C(=O)C(Br)=C3`, the values for the Activity in data set [1] and in [3] were 427 nm and 0.89, respectively.
Consider `Nc1c(Br)cc2c3c(cccc13)C(=O)C(Br)=C2`, for which the Activity is 0.47 in [4]; 546 nm in [1]; 602 nm in data set [5]; 525 nm in [7]; “Dose-Dependent Effect” in the data set on PANC-1 [12]; “Dose-Dependent Effect” with PANC-1 [16]. The Activity worked out at 12695 M⁻¹ cm⁻¹ in data set [17] and 0.29 in [8]. Moreover, the solubility entry in data set [9], in data set [10], in data set [18] and in data set [19] was “Insoluble” throughout. Besides, the outcome in the data set on PANC-1 [11], with PANC-1 [15], in the data set on PANC-1 [21], in the data set on PANC-1 [22] and in the data set on PANC-1 [26] was Active. Further, the IC50 is 0.166 µM in the data set on PANC-1 [12] (PANC-1, light or radiation study) and over 2 µM in the data set on PANC-1 [13]. The outcome in the data set on PANC-1 [14], in the data set on PANC-1 [23], in the data set with PANC-1 [24] and in the data set on PANC-1 [25] was inactive. The Stabilty result in data set [20] is listed as “Stable”.
With `Nc1cc2c3c(cccc3c1)C(=O)C=C2`, the Activity in data set [1] worked out at 457 nm; in data set [3] it was 0.18.
For `O=C1C=Cc2cccc3ccc(O)c1c23`, in that order: 439 nm and 0.96.
`CCN(CC)c1ccc2c(-c3ccccc3C(=O)O)c3ccc(=[N+](CC)CC)cc-3oc2c1.[Cl-]` [RHODAMINE]: the Activity in [8] was 0.5.
Consider `O=C1C=Cc2cccc3cccc1c23` [PERINAPHTHENONE], for which the Activity in [6] was determined as 10000 M⁻¹ cm⁻¹; in data set [3], 1.

A word on the IC50: it is the concentration that gives 50% inhibition.
